Screens: PubChem, several laboratories
UPR CHOP act: activators of apoptotic arm of unfolded protein response (CHOP); CHO-CHOP luciferase reporter, UPR activation, luminescence; percent of tunicamycin response over DMSO baseline; activation, % at 10 µM; 330,000 compounds, 0.34% hits; AID 449763;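 active = at 10 µM dose, activation of 40% or more, normalized to positive control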;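 note: 100% = tunicamycin at 10 µg/mL and 0% = DMSO alone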
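Evaluation: % reporter activation, DMSO baseline versus tunicamycin full activation; System: CHO-CHOP luciferase reporter cell line; Input: 500 cells/well; Incubation: 6 h compound treatment, 37 °C; Measured by: Steady-Glo luciferase luminescence; Dosing: one dose, 10 µM in 0.5% DMSO; Buffer or medium: F12 medium, 10% FBS; Benchmarks: positive tunicamycin 10 µg/mL, negative DMSO alone.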
T cruzi inh: T. cruzi replication inhibition; T. cruzi beta-gal in NIH3T3, luminescence, 90 h; inhibition, % (test concentration not listed); 300,000 compounds, 1.4% hits; AID 1885;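 active = mean inhibition across valid replicates above about 55%, limit read from the data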;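 note: signal also drops with host cell toxicity which is not excluded here; 0% = plate median of DMSO wells and 100% = zero luminescence signal; higher percent means less beta-gal luminescence so fewer parasites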
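assay system = mouse NIH/3T3 fibroblasts infected with β-gal-expressing T. cruzi Tulahuen C4 | input = 5,000 NIH/3T3 host cells per well | buffer or medium = DMEM plus 2% FBS | timing = 3 h host attachment, then at least 90 h co-culture | measured by = GalScreen luminescence, 60 min | evaluation = luminescence reflecting intracellular parasite burden, expressed as percent inhibition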
L major viab: Leishmania major promastigote growth inhibition; AID 1063; Leishmania major promastigotes, resazurin fluorescence viability; inhibition, % at 10 µM; 200,000 compounds, 9% hits; in the data active = inhibition above about 50%;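 note: promastigotes grown with compound for 44 hours at 28 °C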
CHOP inh: CHOP inhibition in unfolded protein response; CHO-K1 CHOP-promoter luciferase, tunicamycin-induced, 15-18 h; inhibition, % at 10 µM; 220,000 compounds, 3.8% hits; AID 2732;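 active = compounds that reduced the stress-induced luciferase reporter signal by more than about 70% of percent inhibition, limit read from the data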;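 note: 0% = tunicamycin plus vehicle and 100% = wells without tunicamycin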
UPR XBP1 act: adaptive UPR (XBP1) activation. CHO-XBP1 luciferase reporter, IRE1-XBP1 UPR activation, luminescence; percent of tunicamycin response, DMSO as zero. activation, % at 20 µM. 330,000 compounds, 0.33% hits. AID 463104;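 active = versus positive control, 20 µM dose yields 30% or more activation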;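 note: 100% = tunicamycin at 10 µg/mL and 0% = DMSO only wells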
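assay system = CHO-XBP1 luciferase reporter cells | amount = 1000 cells/well | buffer or medium = F12 plus 10% FBS | compound dosing = single point, 20 µM final compound, 1% DMSO | incubation = 16-18 h cell attachment at 37 °C, then 6 h compound exposure | detection = Steady-Glo luminescence read | controls = tunicamycin 10 µg/mL and vehicle-only wells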
Dynein transport: dynein cargo transport inhibition; 3617.4 mouse cells, GR-EGFP nuclear translocation imaging; test concentration mostly 20 µM; stimulated with dexamethasone, 1 µM; stronger effect = lower value; z-score, hits read low; 220,000 compounds, 0.47% hits;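 active = plate z-score of nuclear minus cytoplasmic receptor signal below a set negative limit, without overly bright fluorescence or cell loss, cut at about -3.5 in these data, passing the limit was not always enough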;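 note: z-score of nuclear minus cytoplasmic ring GR-EGFP intensity difference per well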
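Buffer or medium – tet-free medium with charcoal-stripped serum · Signal – automated 10x imaging of fixed Hoechst-stained cells · Also added – dexamethasone agonist, 1.0 µM final, for 30 min · Incubation – induction 48 h, compound 1 h, agonist 30 min · Read-out – GR-EGFP nuclear translocation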
The depositor's hits bear a star; ? = inconclusive; / = no result given. Shown is part of a subset that was picked to be rich in hits.

SMILES	UPR CHOP act	T cruzi inh	L major viab	CHOP inh	UPR XBP1 act	Dynein transport
CN1C(=O)C(=Cc2ccccc2Oc2ccc(Cl)cc2)C(=O)N(C)C1=O	0	-4	62*	7	-2	-1.2
O=C(CN1C(=O)CN=C(c2ccccc2)c2ccccc21)NCc1ccco1	-2	-7	0	16	-1	-0.15
Cn1cc[n+](C)c1P(=S)(c1ccccc1)c1ccccc1	0	-8	22	-5	-4	0.64
Cc1cccc(NP(C)(=O)c2nc3c(s2)CCCC3)c1 (centres undefined)	-1	-9	2	35	4	-0.36
CN1c2ccc([N+](=O)[O-])cc2CC2(C(=O)NC(=O)N(c3ccc(Br)cc3)C2=O)C1c1ccccc1 (centres undefined)	0	?	75*	52	-1	0.016
NC(N)=NOCC[C@H](N)C(=O)O	/	/	/	-22	/	/
COc1ccc(C(=O)C2CCCN(C3CSCCSC3)C2)c(OC)c1 (centres undefined)	-1	12	21	20	-2	-1.1
O=[N+]([O-])c1cccc(CN2CCN(Cc3ccc(Cl)cc3)CC2)c1	0	27	85*	30	-4	1.3
CCC(C(=O)N1CCC2(CC1)OCCO2)n1c2ccccc2c2nc(=O)cc(C)n21 (centres undefined)	0	1	/	/	-1	/
Oc1ccc2ccccc2c1CN1CC=C(c2ccccc2)CC1	3	-75	4	34	3	-1.2
Cc1cc([N+](=O)[O-])c(Cl)cc1NC(=O)C(C)C	-1	-2	58*	49	-1	0.99
COc1cc2c(cc1OC)CN(c1ccc([N+](=O)[O-])c(C(F)(F)F)c1)CC2	5	-6	66*	26	-1	-1.8
COc1cccc(CCNCc2ccc(SC)cc2)c1	1	?	51*	21	1	0.14
CCOC(=O)COc1ccc2c(c1)c(C(C)=O)c(C)n2Cc1ccccc1	0	-1	76*	15	-2	0.27
CCOC(=O)C1=C(C)OC(N)=C(C(=O)OCC)C12C(=O)Nc1ccc(Br)cc12 (centres undefined)	0	0	51*	35	-2	0.4
COc1nc(NC(C)C)nc(NC(C)C)n1	-1	-16	3	3	-1	2.7
O=C1NC(=O)C2(Cc3ccccc3N3CCCC32)C(=O)N1c1ccccc1 (centres undefined)	0	-1	-7	19	3	-0.014
Cc1c(CCN)ccc2c1[nH]c1ccccc12	4	-5	/	1	-1	0.75
CCOC(=O)C(O)(c1ccc(N(CC)C(=O)COc2ccccc2)cc1)C(F)(F)F (centres undefined)	0	2	65*	19	2	0.22
COc1cc2c(cc1OC)C1[C@H]3C(=CC[C@H]1OC2O)CCN3C (some centres undefined)	0	/	/	/	0	/
Clc1ccc(OCC#CCN2CCCCCC2)cc1	3	12	85*	2	0	-0.47
COc1ccc(CNC(C)Cc2cccs2)cc1 (centres undefined)	0	-4	77*	-10	0	-0.71
Clc1ccc(CO/N=C(\Cn2ccnc2)c2ccc(Cl)cc2Cl)c(Cl)c1	7	68*	/	/	-7	/
CC1Oc2cc3c(-c4c(O)cc(O)c5c(O)c6c(cc45)OC(C)C(C)C6=O)c(O)cc(O)c3c(O)c2C(=O)C1C (centres undefined)	7	-48	/	102*	18	-0.55
CSc1ccccc1C(=O)C1CCCN(Cc2ccncc2)C1 (centres undefined)	0	-6	71*	20	4	0.79
SMILES	UPR CHOP act	T cruzi inh	L major viab	CHOP inh	UPR XBP1 act	Dynein transport
c1ccc(CN2CCN(Cc3ccc4ccccc4c3)CC2)cc1	0	38	/	/	-5	/
O=C1Nc2ccc(Br)cc2C(c2ccc(Cl)cc2)=NC1O (centres undefined)	-1	-3	/	/	-5	/
Cc1ccc(OP(=O)(Nc2cccc(C)c2)Oc2ccc(C)cc2)cc1	1	34	/	/	-2	/
CCCCN1C(=O)NC(=O)C2(Cc3c(nc4c(C)cccn4c3=O)N3CCc4ccccc4C32)C1=O (centres undefined)	2	32	96*	65	-2	-1.4
C=CCNC(=O)c1c(N)n(CCN2CCOCC2)c2nc3ccccc3nc12	4	-6	39	30	-2	-0.35
CCN(CC)S(=O)(=O)c1cc(NC(=O)C(C)N2CC=C(c3ccccc3)CC2)ccc1C (centres undefined)	2	52	13	28	2	-0.77
Cc1nc2ccccc2c(=O)n1-c1cc(F)ccc1F	1	-9	-3	18	2	-0.1
Cc1cccn2c(=O)c3c(nc12)N1CCCCCC1C1(C3)C(=O)N(C)C(=O)N(C)C1=O (centres undefined)	-1	21	/	4	-2	-0.54
COC(=O)C1=C(c2ccc3ccccc3c2)C[C@@H]2CC[C@H]1N2C(=O)N1CCCCC1	3	/	/	/	-4	/
Cc1[nH]c2ccccc2c1C(=O)CN1CC=C(c2ccccc2)CC1	0	97*	0	-16	0	-0.47
COc1ccc(/C=C/C(=O)c2c(O)n(CCC3=CCCCC3)c(=O)[nH]c2=O)cc1	0	-8	77*	81*	2	1.1
CC(=O)O[C@H]1[C@H]2O[C@]23[C@@H]2CC[C@]4(O)C[C@@H](O)CC[C@]4(C)C2CC[C@]3(C)[C@H]1c1ccc(=O)oc1 (some centres undefined)	-1	/	/	/	-5	/
Cc1cccc(OP(N)(=O)Oc2cccc(C)c2C)c1C	-2	0	/	31	1	-0.64
Clc1ccc(-c2nc3ccc(Cl)cn3c2CN2CCCCC2)cc1	/	38	/	/	/	/
NC(=O)Cn1cc(C(=O)c2ccccc2)c2ccccc21	0	-2	/	/	-1	/
Cc1ccc(CNCCc2ccccc2F)cc1	3	-4	7	13	4	-0.33
C=C1C(=O)O[C@H]2[C@H]1[C@H](OC(=O)CC(=O)O[C@@H]1C[C@@H](C)[C@@H]3C=CC(=O)[C@@]3(C)[C@H]3OC(=O)C(=C)[C@H]13)C[C@@H](C)[C@H]1C=CC(=O)[C@]12C	6	-27	/	-40	-2	-3.3
CCOC(=O)C1(CCc2ccccc2)CCN(Cc2cccc3c2OCO3)CC1	-3	42	79*	34	-1	2.4
CN[C@@H](C)[C@H](O)c1ccccc1	/	/	/	13	/	/
[N-]=[N+]=NCc1cn2cccnc2n1	-3	-8	-3	-8	-2	-0.33
Clc1cccc(CN2CCCCC2c2cccnc2)c1 (centres undefined)	-1	51	90*	/	-4	-0.61
Cc1ccc(S(=O)(=O)N(C)CCCC(=O)N2CCN(c3ccccn3)CC2)cc1	0	13	90*	10	-2	1.3
Cc1ccccc1-[n+]1c(-c2ccccc2)cc(-c2ccccc2)cc1-c1ccccc1	1	41	/	/	-1	/
CCc1ccccc1NC(=O)CNCc1ccccc1	-2	-7	-3	0	-2	-0.21
Oc1ccc2c3c1O[C@H]1[C@@H](O)CC[C@@]4(O)C(C2)N(CC2CCC2)CCC314 (some centres undefined)	/	/	/	-8	/	/
